KCNQ1 pot: human KCNQ1 channel potentiation or activation; P51787; 310,000 tested, 0.35% active; B-score at 10 µM; AID 2648; CHO-K1 KCNQ1, thallium flux FluxOR fluorescence; hits give high values;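 active = fluorescence ratio B-score, a plate-corrected score, at least three library SD, with initial intensity B-score within 5 SD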
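Assay system: CHO-K1 cells stably expressing KCNQ1; Medium: assay buffer with matched DMSO; Also added: K+/Tl+ depolarizing stimulus; Dosing: single dose; Timing: dye 90 min, compound 20 min, room temperature; Measured by: kinetic FluxOR thallium fluorescence, 10-s 1-Hz baseline, 110-s post-stimulus read; Read-out: peak-minus-minimum fluorescence over initial fluorescence, negative-control normalized, B-scored.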
KCNQ1 block: inhibitors of human KCNQ1 potassium channel | P51787 | AID 2642 | B-score at 10 µM | CHO-K1 KCNQ1, FluxOR thallium flux fluorescence; hits give high values | 310,000 tested, 1.3% active;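 active = compounds whose thallium flux B-score, printed positive for inhibition, exceeds three library SD while starting fluorescence stays within three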;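 note: channel opened by potassium depolarization with thallium stimulus after 20 min compound exposure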
hERG rescue: hERG (human) protection from proarrhythmic block; activation (rescue from dofetilide block), less the hit threshold, % at 10 µM; CHO-hERG, FluxOR thallium flux, dofetilide IC70 present; 310,000 tested, 0.51% active; Q12809; AID 1511;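 active = activation above the mean of controls blocked by dofetilide plus 5 SD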;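 note: thallium influx through hERG after potassium depolarization seen as dye fluorescence rise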
Kir21 block: blocks the mouse Kir2.1 inward-rectifier potassium channel | P35561 | HEK293-Kir2.1, FluxOR thallium flux fluorescence; hits give low values | B-score at 10 µM | 310,000 tested, 0.85% active;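 active = fluorescence ratio B-score at or below minus 3 SD of library scores, with starting-brightness B-score within 2 SD, cut at about -4.2 in these data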;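 note: channel flux triggered by added potassium and thallium sulfate stimulus; B-score of peak minus minimum fluorescence over baseline after thallium stimulus; more negative B-score means stronger Kir2.1 block with less thallium influx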
KCNK9 block: blocks the human KCNK9 two-pore domain potassium channel; Q9NPC2; HEK293 KCNK9, FluxOR thallium flux fluorescence; hits give low values; B-score at 10 µM; 310,000 tested, 1.2% active; AID 488922;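 active = ratio B-score over 3 SD below the library mean, with starting fluorescence within 5 SD of its mean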;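 note: negative B-score means less thallium flux so channel inhibition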
KCNK3 block: human KCNK3 channel inhibition, primary screen. O14649. CHO-KCNK3 thallium flux, FluxOR fluorescence; hits give low values. B-score at 10 µM. 340,000 tested, 0.84% active. AID 602410;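 active = B-score under library mean minus 4 SD, starting fluorescence ratio at most library mean plus 5 SD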;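 note: more negative B-score means stronger inhibition of thallium flux through KCNK3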
An asterisk follows results filed as active; i = inactive; / = no result given. Hits are enriched below; roughly 3.7% of the tested compounds scored in any of these assays.

SMILES	KCNQ1 pot	KCNQ1 block	hERG rescue	Kir21 block	KCNK9 block	KCNK3 block
CCOc1cc(CNCc2cccs2)cc(Br)c1OCC	i	i	-9.5	-5.59*	i	i
O=C(Nc1ccc(F)cc1)c1ccc(C(=O)N2CCCC(O)C2)cc1 (stereo unspecified)	/	/	/	/	/	i
COc1cc2c(c(O)c1OC)-c1c(cc(OC)c(OC)c1O)[C@@H](OC(=O)c1ccccc1)[C@@](C)(O)[C@@H](C)[C@@H]2OC(C)=O	i	i	4.7*	-0.22	i	/
CCOc1c(OC(C)=O)ccc(/C=C/c2ccc3cccc(OC(C)=O)c3n2)c1[N+](=O)[O-]	i	12*	-12.6	-0.05	i	i
COc1ccc(NC(=O)NCCCCc2ccccc2)c(OC)c1	i	i	4.6*	-0.8	i	i
NC(=O)C[n+]1cccc(CNC(=O)c2ccc(OC(F)F)cc2)c1	i	i	4.6*	-0.07	i	i
COc1cc(C(=O)NCCc2ccc(S(N)(=O)=O)cc2)ccc1OCc1c(C)noc1C	/	/	/	/	/	i
Clc1cccc(CN2CCC(Cc3ccccc3)CC2)c1	i	i	-14.1	-7.21*	i	i
O=C(COC(=O)Cc1ccc(-c2ccccc2)cc1)NCc1ccccc1	i	i	-0.6	1.12	i	i
CCCCCCCCNC(=O)c1ccc(C)cc1	i	i	-10.1	-0.32	i	/
O=C(Cn1cc(COc2ccc3ccc(=O)oc3c2)nn1)c1ccc(O)cc1	/	/	/	/	/	i
COc1ccc(C2CC(C)(c3ccc(OC)cc3)Nc3ccccc3N2)cc1 (stereo unspecified)	i	i	-5.1	1.12	i	i
Cc1cc(C)nc(NS(=O)(=O)c2ccc(NC(=O)C3(c4ccc([N+](=O)[O-])cc4)CCCC3)cc2)n1	i	i	-5.4	0.68	i	i
CCOc1cc(CNCc2ccncc2)cc(Br)c1OCc1ccccc1F	i	i	-19.1	-7.95*	i	i
O=C(COc1ccccc1[N+](=O)[O-])OCC(=O)c1ccc(Br)s1	/	/	/	/	/	i
CN1CCN(CCCNC(=O)c2ccc(/C=C3\Sc4ccccc4N(Cc4ccccc4F)C3=O)cc2)CC1	i	i	-39.0	-0.9	i	i
C/C(=N\NC(=O)C1(C)CC1(Br)Br)c1cccc(NC(=O)C2CCC2)c1 (stereo unspecified)	i	i	-11.0	0.55	-7.4*	i
Cc1cccc(CN2C(=O)/C(=C\c3ccc(C(=O)NCCN4CCOCC4)cc3)Sc3ccccc32)c1	i	8*	-25.2	-0.39	i	i
Cn1c(CC(=O)Nc2ccccc2Cl)nnc1SCC(=O)Nc1nncs1	i	i	-6.5	0	i	i
O=C(/C=C/c1ccc(O)cc1)c1ccccc1	i	i	-17.8	0.83	i	i
Cc1ccccc1N1CCN(C(=O)c2cc(C3CC3)nn2-c2ccccc2)CC1	/	/	/	/	/	-9.02*
O=C(Nc1ccccc1N1CCN(c2ccc(F)cc2)CC1)C12CC3CC(CC(C3)C1)C2	i	i	-9.1	-1.43	-7.03*	i
O=C(O)CC1(CC(=O)Nc2cc(C(F)(F)F)cc(C(F)(F)F)c2)CCCCC1	i	7*	-8.3	-1.31	i	i
CCCC(=O)Nc1cccc(C(=O)Nc2ccccc2OCC)c1	i	i	-8.7	0.15	-7.8*	/
Cc1ccc(C)c(-c2cc(C(=O)Nc3sc(C)c(C)c3C(N)=O)c3ccccc3n2)c1	i	6*	-16.0	0.34	i	i
Cc1ccc(C)c(N=Nc2ccc(O)c3ncccc23)c1	i	i	-6.1	0.98	i	i
CCN(C(=O)c1ccco1)c1nc(CC(=O)Nc2ccc(Cl)cc2)cs1	i	i	-0.1	2.14	i	i
COc1cccc(C=NCCCN=Cc2cccc(OC)c2O)c1O	i	i	5.7*	-1.5	i	i
COc1ccc(Cc2nnc(SCC(=O)Nc3cc(Cl)ccc3C)[nH]c2=O)cc1	i	i	-14.2	-0.33	i	i

High-throughput results (PubChem)
